Sampled rows, rich in hits. Any-hit rate of the full collection: about 2.9%.
E-selectin induc: E-selectin induction on HUVECs; P16581; AID 686992; 260,000 compounds, 0.37% hits; activation, % at 7.58 µM; HUVEC E-selectin immunofluorescence imaging; normalized: neutral wells 0, TNF-alpha wells 100;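 active = mean E-selectin-positive cell signal at least 10% of the positive control, reached in at least 60% of replicates, without over 20% cell loss; inconclusive = no rule given, readout overlaps actives, possibly toxicity-flagged; inactive = the rest, including those meeting only one limit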
Target sequence (P16581 whole entry, looked up): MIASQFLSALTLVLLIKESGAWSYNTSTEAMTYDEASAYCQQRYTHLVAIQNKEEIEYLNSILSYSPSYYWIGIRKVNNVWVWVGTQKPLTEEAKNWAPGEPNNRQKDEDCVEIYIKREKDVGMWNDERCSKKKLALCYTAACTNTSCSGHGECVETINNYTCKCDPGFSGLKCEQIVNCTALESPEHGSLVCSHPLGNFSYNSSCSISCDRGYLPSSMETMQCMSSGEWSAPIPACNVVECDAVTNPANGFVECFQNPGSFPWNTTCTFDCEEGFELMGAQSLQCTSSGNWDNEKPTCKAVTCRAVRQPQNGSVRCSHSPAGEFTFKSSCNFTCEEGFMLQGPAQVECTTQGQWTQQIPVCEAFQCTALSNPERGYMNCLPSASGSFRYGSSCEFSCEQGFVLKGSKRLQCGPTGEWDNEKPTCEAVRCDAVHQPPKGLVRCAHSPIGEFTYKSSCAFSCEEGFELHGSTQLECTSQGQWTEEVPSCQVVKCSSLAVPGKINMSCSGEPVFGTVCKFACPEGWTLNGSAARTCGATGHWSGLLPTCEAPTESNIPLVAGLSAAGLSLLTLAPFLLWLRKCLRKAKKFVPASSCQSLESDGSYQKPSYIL
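Assay system: HUVEC, human umbilical vein endothelial cells / Amount: 3,000 HUVEC/well / Controls: TNF-alpha positive control, DMSO neutral control / Compound dosing: single concentration / Medium: EGM-2 over gelatin coat / Evaluation: percent E-selectin-positive cells / Signal: immunofluorescence imaging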
DENV2 CPE rescue: protects cells from dengue virus 2 cytopathic effect; DENV2-infected cells, cytopathic effect rescue, plate reader; CPE inhibition, % at 9.99 µM; 350,000 compounds, 1.7% hits; AID 651640; in the data active = CPE inhibition above about 20%, passing the limit was not always enough; inconclusive = no clear call, values can overlap the other calls; tested in BHK-21 cells;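 also: 0% = median of neutral control wells and 100% = median of positive control wells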
SIRT5 block: blocks human SIRT5 desuccinylation of peptide. AID 652115. Purified SirT5, succinyl-peptide AMC, trypsin-coupled fluorescence. 330,000 compounds, 1.1% hits. inhibition, % at 15 µM; in the data active = inhibition above about 15%; inconclusive = no clear call, values can overlap the other calls
Active calls of the source: *; ? = inconclusive; nt = no result shown; ! = a repeat was not active.

SMILES	E-selectin induc	DENV2 CPE rescue	SIRT5 block
O=C(CNC(=O)c1ccccc1Br)N/N=C\c1cc([N+](=O)[O-])cc(Br)c1O	nt	-1.8	3.6
CO[C@H]1CN(C)C(=O)c2cc(NC(=O)NC(C)C)ccc2OC[C@@H](C)N(C(=O)CC2CC2)C[C@@H]1C	-0.1	5.9	20.1*
CC(C)(C)Cc1nnc(NC(=O)Cc2cccs2)s1	-0.8	-0.5	29.4*
COc1cc(/C=C2\SC(=O)N(c3ccccc3Cl)C2=O)cc([N+](=O)[O-])c1O	0.1	-0.6	1.2
O=C(Nc1ccccc1F)c1cc2c(s1)-c1ccccc1S(=O)(=O)C2	-0.1	3.7	24.0*
COc1ccc(CN(C)C[C@@H]2Oc3ccc(NC(=O)NC4CCCCC4)cc3CC(=O)N([C@@H](C)CO)C[C@H]2C)cc1	2.1	2.1	7.3
Cc1cccc(N2CCN(C(=O)C3CC(=O)N(c4ccc5c(c4)OCCO5)C3)CC2C)c1 (configuration not stated)	0.1	4.0	-1.1
Cc1ccc(S(=O)(=O)Nc2ccc3c(c2)C(=O)N([C@@H](C)CO)C[C@H](C)[C@H](CN(C)C(=O)NC2CCCCC2)O3)cc1	0.1	14.1	-0.7
OC(COC(c1ccccc1)c1ccccc1)CN1CCOCC1 (configuration not stated)	71.6*	0.8	-2.8
CCN(c1ccccc1)S(=O)(=O)c1cc(C(=O)Oc2ccc3c(C)cc(=O)oc3c2)ccc1C	-0.9	nt	nt
COc1ccnc(Oc2ccc(F)cc2)c1C(=O)N/C=N/OCc1ccc(F)cc1Cl	nt	-0.3	0.6
CC1CCN(S(=O)(=O)c2ccc3nc(-c4ccccn4)cc(C(=O)NCCN(C)Cc4ccccc4)c3c2)CC1	1.7	-2.9	-1.9
C[C@@H]1CN([C@@H](C)CO)C(=O)Cc2cc(NS(=O)(=O)c3ccccc3)ccc2O[C@H]1CN(C)CC1CCCCC1	1.4	1.9	19.0*
CC1CC1C(=O)OCC(=O)Nc1ccccc1Oc1ccccc1 (configuration not stated)	0.0	6.3	-2.5
O=C(c1cc(C2CC2)nn1-c1ccccc1)N1CCN(S(=O)(=O)c2ccccc2)CC1	0.1	-9.3	-1.3
C[C@@H]1CN([C@H](C)CO)C(=O)c2cc(NC(=O)CCC(F)(F)F)ccc2O[C@@H](C)CCCCO[C@@H]1CN(C)C(=O)C1CCCCC1	-0.2	87.5*	-0.3
C[C@H](CO)N1C[C@H](C)[C@H](CN(C)C(=O)Nc2ccc(F)cc2)Oc2c(NS(=O)(=O)c3ccccc3)cccc2C1=O	0.3	17.3	-1.4
O=C(Nc1ccc(C(=O)N2CCN(c3ccccn3)CC2)cc1)c1ccc(Br)o1	-0.1	1.7	-4.6
CCCC#Cc1ccc2c(c1)O[C@@H](CN(C)S(=O)(=O)c1cccc(F)c1)[C@H](C)CN([C@@H](C)CO)S2(=O)=O	-0.2	29.6*	-0.4
CC(=O)c1c(C)[nH]c(C(=O)Nc2cccc(C#N)c2)c1C	-0.1	0.8	-2.0
COCC(=O)N1CCCCN2[C@H](CO)[C@H](c3ccc(C#Cc4cccnc4)cc3)[C@H]2C1	-0.3	6.2	-8.7
O=C1/C(=C/c2ccc(C(=O)O)cc2)CCC/C1=C\c1ccc(C(=O)O)cc1	-0.5	nt	nt
Cc1ccc(OCCOC(=O)c2nc3nccc(C)n3n2)cc1	nt	0.4	4.7
CO[C@@H]1CC[C@@H]2CCN(C)C(=O)[C@H](C)[C@H](OC)CN(C)C(=O)c3cc(C#N)ccc3OC[C@@H]1O2	-0.1	-0.6	0.0
C[C@H](CO)N1C[C@H](C)[C@@H](CN(C)S(=O)(=O)c2ccccc2)Oc2c(NC(=O)Nc3ccccc3)cccc2C1=O	?	-11.5	-1.5
SMILES	E-selectin induc	DENV2 CPE rescue	SIRT5 block
O=C(c1cccnc1)N1C[C@@H]2[C@H](c3ccccc31)[C@H](CO)N2C(=O)C1CCCCC1	-0.1	-5.2	1.1
C[C@@H]1CCCCO[C@H](CN(C)C(=O)CCCN(C)C)[C@@H](C)CN([C@@H](C)CO)C(=O)c2cc(NC(=O)Nc3ccc4c(c3)OCO4)ccc2O1	-0.2	47.4*	nt
CCOC(=O)CCc1c(C)nc2c(c(C)nn2-c2ccccc2)c1C	-0.1	-0.1	-1.5
C[C@@H]1CCCCO[C@@H](CN(C)S(C)(=O)=O)[C@H](C)CN([C@@H](C)CO)C(=O)c2cc(NS(=O)(=O)c3ccc(Cl)cc3)ccc2O1	-0.2	83.8*	-2.1
C[C@H](CO)N1C[C@H](C)[C@@H](CN(C)S(C)(=O)=O)Oc2ccc(NC(=O)c3ccncc3)cc2CC1=O	2.0	?	0.5
O=C(NCc1ccccc1F)Nc1nnc([C@H]2C[C@H](O)[C@@H](CO)O2)s1	-0.1	3.4	-1.2
CCC12CCC3c4ccc(O)cc4CCC3C1CC(O)C2O (configuration not stated)	-0.4	-10.9	0.9
CCC(C)[C@H](NC(=O)[C@H](Cc1ccccc1)n1c(=O)[nH]c2ccccc2c1=O)C(=O)NCC1CCC(C(=O)O)CC1 (some centres not stated)	nt	1.4	-1.5
C[C@H]1CN([C@@H](C)CO)C(=O)c2cc(N(C)C)ccc2O[C@H]1CN(C)S(=O)(=O)c1ccccc1	3.1	31.4*	nt
C=CCOC(=O)C1=C(C)Nc2[nH]c(=O)[nH]c(=O)c2C1c1ccccc1 (configuration not stated)	0.0	nt	-0.6
CO[C@@H]1CN(C)C(=O)c2cc(NC(=O)CC(F)(F)F)ccc2OC[C@@H](C)N(C(=O)C2CC2)C[C@@H]1C	-0.1	1.5	nt
CCN(CC)S(=O)(=O)c1ccc2c(c1)nc(CCC(=O)OCC(=O)Nc1c(F)cccc1F)n2C	nt	45.5*	3.4

Assay outcomes (PubChem)
